Compound activity (PubChem BioAssay)
Compounds with a hit are over-represented: about 0.96% of the library has one in this group of screens.
MEP2-GFP yeast = modulators of TOR pathway MEP2-GFP in S. cerevisiae; S. cerevisiae MEP2-GFP strain, flow cytometry GFP, 3 h; 100% = DMSO control level; GFP response vs DMSO, % at 10 µM; actives 0.51% (n = 330,000); AID 2016;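 active means GFP response versus DMSO above a set limit, roughly screen mean plus 3 SD, cut at about 180% in these data; inconclusive means fewer than 70 cells counted for a yeast strain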;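 further: median GFP fluorescence of the barcode-gated MEP2-GFP cells per well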
T cell HTS = modulates CD8 T cell binding to vesicles | 2C CD8+ T cell-vesicle binding, flow cytometry; hits give low values | actives 0.068% (n = 330,000) | response (vesicle binding), % at 7 µM | AID 2052;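 active means response, share of CD8 T cells binding vesicles, and their 90th percentile fluorescence all below set limits, cut at about 80% in these data, passing the limit was not always enough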;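 further: values below 100% mean blocked vesicle binding to the CD8+ T cells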
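Assay system – 2C mouse CD8+ T cells · Also added – QL9-loaded Drosophila micro-vesicles · Timing – Cell–vesicle co-incubation 1.5 h at 37 °C, staining 20 min on ice · Signal – flow cytometry of vesicle-bound cells · Measure – percent CD8+ FL2 mean versus row control · Controls – Peptide-free naked vesicles (low) and QL9 vesicles with 0.7% DMSO vehicle (high)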
CIT2 TOR yeast = yeast TOR pathway CIT2-GFP modulation | S. cerevisiae CIT2-GFP strain, flow cytometry, 3 h; 100 means same as DMSO wells | GFP response vs DMSO, % at 10 µM | actives 0.065% (n = 320,000);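 active means GFP response relative to DMSO above a set limit, near the screen mean plus 3 SD, cut at about 150% in these data; inconclusive means Fewer than 70 cells measured for a yeast strain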;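 further: ratio of well median GFP fluorescence to mean of DMSO wells on the plate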
RPL19A-GFP yeast = yeast TOR pathway RPL19A-GFP modulation; S. cerevisiae RPL19A-GFP strain, flow cytometry, 3 h; hits give low values; percent response vs DMSO, % at 10 µM; actives 0.3% (n = 330,000); AID 2025;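 active means percent response vs DMSO below 50%; inconclusive means fewer than 70 events counted for the yeast strain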;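 further: median channel GFP fluorescence of the barcoded RPL19A-GFP strain; ratio of sample median GFP to plate DMSO average so 100% = DMSO; lower means less RPL19A-GFP as with rapamycin TOR inhibition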
LAP4-GFP MLPCN = alters LAP4-GFP fluorescence in TOR pathway yeast screen. S. cerevisiae LAP4-GFP multiplex, flow cytometry GFP, 3 h; median GFP as percent of DMSO wells. GFP response vs DMSO, % at 10 µM. actives 0.34% (n = 320,000). AID 2023;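 active means GFP response vs DMSO above a set limit, about the screen mean plus 3 SD, cut at about 150% in these data; inconclusive means under 70 cell events counted for the yeast strain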
AGP1 TOR yeast = modulators of TOR pathway AGP1-GFP in S. cerevisiae; S. cerevisiae AGP1-GFP multiplex flow cytometry, 3 h; GFP as percent of DMSO wells; GFP response vs DMSO, % at 10 µM; actives 0.02% (n = 320,000); AID 2066;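 active means GFP response relative to DMSO above a set limit, near screen average plus 3 SD, cut at about 150% in these data; inconclusive means fewer than 70 cells counted for the yeast strain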;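 further: median GFP channel fluorescence of the gated AGP1 strain per well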
* = called active by the depositor; i = inactive; ? = inconclusive; . = not tested or not shown; + = active, no number; [ ] = dose if it differs, or a comment.

SMILES	MEP2-GFP yeast	T cell HTS	CIT2 TOR yeast	RPL19A-GFP yeast	LAP4-GFP MLPCN	AGP1 TOR yeast
COc1ccc(C2=CC3=C(Br)C(=O)C(C)(OC(=O)C4CCCC4)C(=O)C3=CO2)cc1 (configuration not stated)	138	515	?	39*[may fluoresce violet]	128	11
COCCNCC(O)CON=C1c2ccccc2-c2ccccc21 (configuration not stated)	170	214	?	48*[may fluoresce violet]	95	22
CN1CCN(C(c2ccc(C(F)(F)F)cc2)c2cc(Cl)c3cccnc3c2O)CC1 (configuration not stated)	162	281	?	57	202*[may fluoresce violet]	?
O=C(COC(=O)c1c(F)cccc1Cl)NC(=O)Nc1ccc2c(c1)OCCO2	96	246	84	92	97	96
Cc1ccc(C(=O)N/C(=C/c2ccco2)C(=O)N2CCOCC2)cc1	164	252	120	94	174*	130
CCCCN(CCCC)CCCOC(=O)c1ccc(N)cc1	93	461	87	80	183*	91
NS(=O)(=O)c1ccc(S(=O)(=O)N(CCc2ccccc2)Cc2ccccn2)cc1	94	198	105	103	81	100
O=C(OCc1nc2ccsc2c(=O)[nH]1)c1ccc(Cl)s1	104	295	102	107	109	110
Cc1ccc2c(c1)nnn2C1CCN(S(=O)(=O)c2ccc(C(=O)N3CC(C)CC(C)C3)cc2)CC1 (configuration not stated)	317*[may fluoresce violet]	330	?	30*[may fluoresce violet]	78	?
Cc1csc(NC(=O)NCC2CCCC(CNC(=O)Nc3nc(C)cs3)C2)n1 (configuration not stated)	102	162	105	99	92	96
CCOC(=O)N/N=C/c1cc(C)n(-c2cccc3ccccc23)c1C	144	201	102	103	103	99
CC(C)[C@H](NC(=O)C1CCN(C(=O)[C@@H]2CCCN2)CC1)C(=O)NCc1ccc(F)cc1	100	222	99	94	94	101
CCCCOC(=O)c1ccc(NC(=S)NC(=O)c2c(Cl)cnn2C)cc1	105	129	101	104	102	101
CC(C)OP(=O)(OC(C)C)C(O)c1ccc(N(C)C)cc1 (configuration not stated)	93	176	102	97	104	106
COc1ccc(C2(CNS(=O)(=O)c3ccc(C)cc3)CCOCC2)cc1	191*[may fluoresce violet]	321	?	50	96	22
CC(NC(=O)c1c(O)c2ccccc2[nH]c1=O)c1ccccc1 (configuration not stated)	98	408	93	102	88	95
COCCN(C(=O)CSc1nc(N)cc(=O)[nH]1)c1c(N)n(Cc2ccccc2)c(=O)[nH]c1=O	106	306	100	104	103	107
CC12CCC(=O)N1C(C(=O)NNC(=O)c1ccc(Br)cc1)CS2 (configuration not stated)	99	266	89	93	88	92
CCN(CC)CCN1C(=O)/C(=C\c2ccc(Cl)c([N+](=O)[O-])c2)SC1=Nc1ccc(OC)cc1	197*[may fluoresce violet]	324	?	53	78	?
O=C(OCC#CCSc1nnc(-c2cccc3ccccc23)o1)c1ccc2ccccc2c1	100	276	98	99	104	102
C[C@H](CO)N1C[C@H](C)[C@@H](CN(C)S(=O)(=O)c2ccccc2)Oc2ccc(NC(=O)Nc3ccc4c(c3)OCO4)cc2C1=O	94	540	92	100	91	94
Cn1c(SCC(=O)NCCc2ccccc2)ncc(C(=O)Nc2ccccc2)c1=O	100	589	95	97	118	104
O=C(COC(=O)CNC(=O)c1ccccc1F)NC1CC1	110	277	111	100	106	100
COc1cc(OC)cc(C(=O)N/N=C\c2ccoc2)c1	89	178	96	94	90	94
COc1ccc(CN(C)C(=O)C23CC4CC(CC(C4)C2)C3)c(OC)c1	?	267	?	47*[may fluoresce violet]	?	?
SMILES	MEP2-GFP yeast	T cell HTS	CIT2 TOR yeast	RPL19A-GFP yeast	LAP4-GFP MLPCN	AGP1 TOR yeast
O=C(Nc1cccnc1Cl)c1cccnc1Cl	93	229	88	94	87	87
CCc1cc(=O)oc2c(CN3CCCC3)c(O)c(Cl)cc12	248*	394	94	33*	83	68
N#C/C(=C\c1ccc(N2CCOCC2)o1)c1ccccc1	111	272	91	100	121	89
CC(C)CC(NC(=O)C1CCC(=O)N1)C(=O)NC(CC(C)C)C(=O)N1CCCC1C(N)=O (configuration not stated)	107	161	103	103	96	104
O=C(CSC1=NNC(c2ccccn2)S1)Nc1ccc(C(F)(F)F)cc1 (configuration not stated)	100	458	104	99	120	111
Cc1ccc(S(=O)(=O)NC(=O)N(CCC#N)Cc2ccccc2)cc1	109	314	94	103	102	99
O=C(c1ccccc1)N1CCN(C(=O)c2cc3ccccc3oc2=O)CC1	?	294	?	28*[may fluoresce violet]	?	?
NNC(=O)c1ccc(CSc2nc3ccccc3[nH]2)cc1	92	550	?	45*[may fluoresce violet]	122	?
O=C(Nc1ccc(F)cc1)c1cc2cc(Cl)ccc2[nH]1	190*	284	142	105	132	102
CCCCC[C@H](O)/C=C/C1=C(CCCCCCC(=O)O)C(=O)CC1	107	96	91	105	95	99
CCOC(=O)CSc1nnc(Cn2nnc3ccccc32)n1-c1ccc(F)cc1	102	268	94	97	125	110
Cc1c(CCO)c(=O)[nH]n1S(=O)(=O)c1ccc([N+](=O)[O-])cc1	103	124	156*[may fluoresce green]	92	102	115
CN(c1ccc(C(=O)Nc2ccccn2)cc1)S(=O)(=O)c1ccccc1	104	57*	84	101	97	100
O=C(COc1ccccc1)N(Cc1cccc(F)c1)C1CCS(=O)(=O)C1 (configuration not stated)	139	377	?	44*[may fluoresce violet]	86	16
Cc1ccc(Nc2nc(-c3sc(N)nc3C)cs2)cc1	98	223	97	101	94	98
CCCOc1ccc(-c2c(C(=O)N/N=C/C3CCCCC3)nnn2-c2nonc2N)cc1	148	298	?	27*[may fluoresce violet]	77	?
O=C(O)C1C2C=CC(C2)C1C(=O)NCc1ccco1 (configuration not stated)	92	349	95	99	101	98
COc1ccc(/C=N/NC(=O)Cn2nc([N+](=O)[O-])cc2C)c(OC)c1OC	208*[may fluoresce violet]	376	?	33*[may fluoresce violet]	100	?
CCCCC(=O)Nc1nn(C)c2nc3c(C)cccc3cc12	359*[may fluoresce violet]	184	?	42*[may fluoresce violet]	97	?
